Data published in paper PMC7016295 (Acta Pharmaceutica Sinica. B, 2019).

Test system: xenograft tumors of murine glioma GL261 cells
Assay: GL261 xenograft tumor model
Type: in vivo, C57BL/6 mice
Procedure, shortened: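 About 3 × 10⁶ GL261 cells implanted subcutaneously at the left scapula of male C57BL/6 mice (6–8 weeks). At 100–300 mm³, mice randomized (n = 7/group). Vehicle (0.5% methylcellulose) oral daily. TMZ 100 mg/kg oral every 2 days, alone or with 50 mg/kg. Endpoint: tumour weight; body weight; CD31 immunohistochemistry (1:200) on 4 μm paraffin sections.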

**Q.** Which results are given for `Cn1nnc2c(C(N)=O)ncn2c1=O` [TMZ, temozolomide]?
**A.** body weight (GL261 xenograft mice, vs control (co-treatment vs TMZ group)): significantly decreased; tumor inhibition rate (TMZ only, 100 mg/kg oral every 2 days): 34.15%
